Values after ≈ are worked out from the molar mass of the structure shown. Active and inactive are the calls of the source. No cut-off for these calls is given here.
Legend:
Pseudomonas aeruginosa [1] = assay: Antibacterial activity against Pseudomonas aeruginosa ATCC 27853 assessed as growth inhibition after 48 hrs by two-fold serial dilution assay; type: functional; details: ATCC 27853, 48 h
How it was run: (§1)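 Twofold serial broth dilution run on compounds giving inhibition zones of 13 mm or more. Organisms pre-grown in suitable broth at 37 °C, 24 h for bacteria and 48 h for fungi. Dilution series 200, 100, 50, 25, 12.5, 6.25. Each 5 mL tube inoculated with 0.1 mL and incubated 37 °C for 48 h. Tubes scored for presence or absence of growth.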

SR = assay: Cytotoxicity against human SR cells assessed as growth inhibition at 10 uM after 48 hrs by SRB assay; type: functional; details: read-out: GI
How it was run: (§2)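 NCI-60 one-dose primary screen run by the NCI Drug Evaluation Branch across the full 60-line panel. Single high-dose treatment with 48 h continuous drug exposure. Cell growth estimated by sulforhodamine B protein staining. Results given as percent growth of treated cells and expressed as percentage growth inhibition.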

HT-29 = assay: Cytotoxicity against human HT-29 cells assessed as growth inhibition at 10 uM after 48 hrs by SRB assay; type: functional; details: HT-29, 48 h, read-out: GI; how it was run: as §2
A498 = assay: Cytotoxicity against human A498 cells assessed as growth inhibition at 10 uM after 48 hrs by SRB assay; type: functional; details: A498, 48 h, read-out: GI; how it was run: as §2
[2] = Cytotoxicity against human UO31 cells assessed as growth inhibition at 10 uM after 48 hrs by SRB assay; type: functional; details: UO-31, 48 h, read-out: GI; how it was run: as §2
SN12C = assay: Cytotoxicity against human SN12C cells assessed as growth inhibition at 10 uM after 48 hrs by SRB assay; type: functional; details: read-out: GI; how it was run: as §2
LOX IMVI = assay: Cytotoxicity against human LOXIMVI cells assessed as growth inhibition at 10 uM after 48 hrs by SRB assay; type: functional; details: read-out: GI; how it was run: as §2
K562 = assay: Cytotoxicity against human K562 cells assessed as growth inhibition at 10 uM after 48 hrs by SRB assay; type: functional; details: K562, 48 h, read-out: GI; how it was run: as §2
HCT-116 = assay: Cytotoxicity against human HCT116 cells assessed as growth inhibition at 10 uM after 48 hrs by SRB assay; type: functional; details: HCT-116, 48 h, read-out: GI; how it was run: as §2
SK-MEL-5 = assay: Cytotoxicity against human SK-MEL-5 cells assessed as growth inhibition at 10 uM after 48 hrs by SRB assay; type: functional; details: SK-MEL-5, 48 h, read-out: GI; how it was run: as §2
SW-620 = assay: Cytotoxicity against human SW620 cells assessed as growth inhibition at 10 uM after 48 hrs by SRB assay; type: functional; details: SW-620, 48 h, read-out: GI; how it was run: as §2
PC-3 = assay: Cytotoxicity against human PC3 cells assessed as growth inhibition at 10 uM after 48 hrs by SRB assay; type: functional; details: PC-3, 48 h, read-out: GI; how it was run: as §2
NCI-H226 = assay: Cytotoxicity against human NCI-H226 cells assessed as growth inhibition at 10 uM after 48 hrs by SRB assay; type: functional; details: NCI-H226, 48 h, read-out: GI; how it was run: as §2
SF-268 = assay: Cytotoxicity against human SF268 cells assessed as growth inhibition at 10 uM after 48 hrs by SRB assay; type: functional; details: SF-268, 48 h, read-out: GI; how it was run: as §2
IGROV-1 = assay: Cytotoxicity against human IGROV1 cells assessed as growth inhibition at 10 uM after 48 hrs by SRB assay; type: functional; details: IGROV-1, 48 h, read-out: GI; how it was run: as §2
Escherichia coli [3] = assay: Bactericidal activity against Escherichia coli ATCC 25922 after 18 hrs; type: functional; details: ATCC 25922, 18 h
How it was run: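 Continuation of the broth-dilution MIC test. A loopful from each tube without visible growth spread on a quarter of a Mueller-Hinton agar plate and incubated 18 h. Lowest concentration giving no growth on subculture taken as the MBC.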

Pseudomonas aeruginosa [4] = assay: Antibacterial activity against Pseudomonas aeruginosa ATCC 27853 assessed as growth inhibition at 1 mg/mL after 24 hrs by agar-cup diffusion method; type: functional; details: ATCC 27853, 24 h, read-out: DIZ
How it was run: (§3)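 Agar-cup diffusion: 1 mL of 6 h broth culture seeded per 100 mL molten sterile agar at 45 °C and poured into plates. 8 mm cups cut, each filled with 0.1 mL of 1 mg/mL test solution. Incubated 37 °C for 24 h, 48 h for C. albicans. DMSO control per organism. Inhibition zone diameter in mm, mean of three measurements.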

Candida albicans = assay: Antifungal activity against Candida albicans ATCC 10231 assessed as growth inhibition at 1 mg/mL after 48 hrs by agar-cup diffusion method; type: functional; details: ATCC 10231, 48 h, read-out: DIZ; how it was run: as §3
HOP-92 = assay: Cytotoxicity against human HOP92 cells assessed as growth inhibition at 10 uM after 48 hrs by SRB assay; type: functional; details: HOP-92, 48 h, read-out: GI; how it was run: as §2
RPMI-8226 = assay: Cytotoxicity against human RPMI8226 cells assessed as growth inhibition at 10 uM after 48 hrs by SRB assay; type: functional; details: RPMI-8226, 48 h, read-out: GI; how it was run: as §2
CCRF-CEM = assay: Cytotoxicity against human CCRF-CEM cells assessed as growth inhibition at 10 uM after 48 hrs by SRB assay; type: functional; details: read-out: GI; how it was run: as §2
Bacillus spizizenii [5] = assay: Antibacterial activity against Bacillus subtilis ATCC 6633 assessed as growth inhibition at 1 mg/mL after 24 hrs by agar-cup diffusion method; type: functional; details: ATCC 6633, 24 h, read-out: DIZ; how it was run: as §3
UACC-62 = assay: Cytotoxicity against human UACC62 cells assessed as growth inhibition at 10 uM after 48 hrs by SRB assay; type: functional; details: UACC-62, 48 h, read-out: GI; how it was run: as §2
[6] = Cytotoxicity against human NCI-ADR-RES cells assessed as growth inhibition at 10 uM after 48 hrs by SRB assay; type: functional; details: read-out: GI; how it was run: as §2
HCT-15 = assay: Cytotoxicity against human HCT15 cells assessed as growth inhibition at 10 uM after 48 hrs by SRB assay; type: functional; details: HCT-15, 48 h, read-out: GI; how it was run: as §2
Aspergillus niger = assay: Antifungal activity against Aspergillus niger assessed as growth inhibition at 1 mg/mL after 24 hrs by agar-cup diffusion method; type: functional, organism-based; how it was run: as §3
Bacillus spizizenii [7] = assay: Antibacterial activity against Bacillus subtilis ATCC 6633 assessed as growth inhibition after 48 hrs by two-fold serial dilution assay; type: functional; details: ATCC 6633, 48 h; how it was run: as §1
Staphylococcus aureus = assay: Antibacterial activity against Staphylococcus aureus ATCC 6538 assessed as growth inhibition after 48 hrs by two-fold serial dilution assay; type: functional; details: ATCC 6538, 48 h; how it was run: as §1
MDA-MB-468 = assay: Cytotoxicity against human MDA-MB-468 cells assessed as growth inhibition at 10 uM after 48 hrs by SRB assay; type: functional; details: MDA-MB-468, 48 h, read-out: GI; how it was run: as §2
Escherichia coli [8] = assay: Antibacterial activity against Escherichia coli ATCC 25922 assessed as growth inhibition after 48 hrs by two-fold serial dilution assay; type: functional; details: ATCC 25922, 48 h; how it was run: as §1
Escherichia coli [9] = assay: Antibacterial activity against Escherichia coli ATCC 25922 assessed as growth inhibition at 1 mg/mL after 24 hrs by agar-cup diffusion method; type: functional; details: ATCC 25922, 24 h, read-out: DIZ; how it was run: as §3
SK-MEL-2 = assay: Cytotoxicity against human SK-MEL-2 cells assessed as growth inhibition at 10 uM after 48 hrs by SRB assay; type: functional; details: SK-MEL-2, 48 h, read-out: GI; how it was run: as §2

Row | Compound | MIC (Pseudomonas aeruginosa [1]) [µg/mL] | inhibition of growth at 10 µM (SR) [%] | inhibition of growth at 10 µM (HT-29) [%] | inhibition of growth at 10 µM (A498) [%] | inhibition of growth at 10 µM [2] [%] | inhibition of growth at 10 µM (SN12C) [%] | inhibition of growth at 10 µM (LOX IMVI) [%] | inhibition of growth at 10 µM (K562) [%] | inhibition of growth at 10 µM (HCT-116) [%] | inhibition of growth at 10 µM (SK-MEL-5) [%] | inhibition of growth at 10 µM (SW-620) [%] | inhibition of growth at 10 µM (PC-3) [%] | inhibition of growth at 10 µM (NCI-H226) [%] | inhibition of growth at 10 µM (SF-268) [%] | inhibition of growth at 10 µM (IGROV-1) [%] | MBC (Escherichia coli [3]) [µg/mL] | zone of inhibition at 1000 µg/mL (Pseudomonas aeruginosa [4]) [mm] | zone of inhibition at 1000 µg/mL (Candida albicans) [mm] | inhibition of growth at 10 µM (HOP-92) [%] | inhibition of growth at 10 µM (RPMI-8226) [%] | also measured
1 | Cc1nc(NC(=O)NC2CCCCC2)sc1C(=O)NN | 100 (≈ 336 µM) | < 10 | 5.51 | < 10 | 16 | < 10 | 7.54 | < 10 | 16.3 | < 10 | < 10 | < 10 | < 10 | < 10 | 28 | 100 (≈ 336 µM) | > 13 | > 13 | 82.8 | < 10 | inhibition of growth at 10 µM (CCRF-CEM): < 10%; zone of inhibition at 1000 µg/mL (Bacillus spizizenii [5]): > 13 mm; inhibition of growth at 10 µM (UACC-62): 10.2%; inhibition of growth at 10 µM [6]: 3.01%; inhibition of growth at 10 µM (HCT-15): 9.55%; growth inhibition (GI) (Aspergillus niger): inactive; MIC (Bacillus spizizenii [7]): 100 µg/mL (≈ 336 µM); MIC (Staphylococcus aureus): 25 µg/mL (≈ 84.1 µM); inhibition of growth at 10 µM (MDA-MB-468): 3.73%; MIC (Escherichia coli [8]): 50 µg/mL (≈ 168 µM); zone of inhibition at 1000 µg/mL (Escherichia coli [9]): > 13 mm; inhibition of growth at 10 µM (SK-MEL-2): 29.3%
2 | Cc1nc(NC(=O)Nc2ccccc2)sc1C(=O)NN | 50 (≈ 172 µM) | 25.8 | < 10 | 3.17 | 28 | < 10 | 10.1 | < 10 | 10.5 | 2.35 | < 10 | < 10 | 2.53 | < 10 | < 10 | 12.5 (≈ 42.9 µM) | > 13 | > 13 | < 10 | < 10 | inhibition of growth at 10 µM (CCRF-CEM): < 10%; zone of inhibition at 1000 µg/mL (Bacillus spizizenii [5]): > 13 mm; inhibition of growth at 10 µM (UACC-62): 11.9%; inhibition of growth at 10 µM [6]: 6.43%; inhibition of growth at 10 µM (HCT-15): 9.63%; growth inhibition (GI) (Aspergillus niger): inactive; MIC (Bacillus spizizenii [7]): 25 µg/mL (≈ 85.8 µM); MIC (Staphylococcus aureus): 12.5 µg/mL (≈ 42.9 µM); inhibition of growth at 10 µM (MDA-MB-468): < 10%; MIC (Escherichia coli [8]): 12.5 µg/mL (≈ 42.9 µM); zone of inhibition at 1000 µg/mL (Escherichia coli [9]): > 13 mm; inhibition of growth at 10 µM (SK-MEL-2): 37.8%

Source: ChEMBL document CHEMBL3124924, “Bifunctional ethyl 2-amino-4-methylthiazole-5-carboxylate derivatives: synthesis and in vitro biological evaluation as antimicrobial and anticancer agents” (2014)
